# Test results reported in ChEMBL document CHEMBL4346662, “Synthesis of novel 7-azaindole derivatives containing pyridin-3-ylmethyl dithiocarbamate moiety as potent PKM2 activators and PKM2 nucleus translocation inhibitors” (Eur J Med Chem, 2019).
# Calls of active or inactive are those of the source. No cut-off for these calls is given here.
# Columns and labels:
# Pyruvate kinase PKM [1] = molecular target: T1, Pyruvate kinase PKM (Homo sapiens, UniProt P14618); assay: Activation of human recombinant His-tagged PKM2 expressed in Escherichia coli using PEP as substrate measured at 30 sec between 3 and 6 mins in presence of […] by fluorescent pyruvate kinase-lactate dehydrogenase coupled assay
# In short: (§1)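 Pyruvate kinase activity read by fluorescent pyruvate kinase–lactate dehydrogenase coupled assay; AC50 and maximal activation are means of at least two determinations.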
# Target sequence in this assay (P14618 whole entry): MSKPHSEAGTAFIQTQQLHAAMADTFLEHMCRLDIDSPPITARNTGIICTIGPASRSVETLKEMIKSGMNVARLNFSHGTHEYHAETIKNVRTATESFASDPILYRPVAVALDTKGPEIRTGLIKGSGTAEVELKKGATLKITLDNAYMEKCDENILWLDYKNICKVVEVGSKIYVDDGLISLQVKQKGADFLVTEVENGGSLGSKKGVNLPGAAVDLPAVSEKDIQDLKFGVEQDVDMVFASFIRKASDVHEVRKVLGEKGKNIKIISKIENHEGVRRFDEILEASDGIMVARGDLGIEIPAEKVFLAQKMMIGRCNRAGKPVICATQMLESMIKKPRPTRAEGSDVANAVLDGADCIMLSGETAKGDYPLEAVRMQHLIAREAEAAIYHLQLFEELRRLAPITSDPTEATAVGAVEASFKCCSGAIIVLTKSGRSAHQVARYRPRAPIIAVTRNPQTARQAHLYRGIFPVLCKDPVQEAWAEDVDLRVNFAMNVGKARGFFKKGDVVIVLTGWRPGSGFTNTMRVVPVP
# Pyruvate kinase PKM [2] = molecular target: T1, Pyruvate kinase PKM; assay: Activation of human recombinant His-tagged PKM2 expressed in Escherichia coli assessed as maximal activity using PEP as substrate measured at 30 sec between 3 and 6 mins in presence of […] by fluorescent pyruvate kinase-lactate dehydrogenase coupled assay relative to control; in short: as §1
# Target sequence in this assay (P14618 2-531 limits assumed): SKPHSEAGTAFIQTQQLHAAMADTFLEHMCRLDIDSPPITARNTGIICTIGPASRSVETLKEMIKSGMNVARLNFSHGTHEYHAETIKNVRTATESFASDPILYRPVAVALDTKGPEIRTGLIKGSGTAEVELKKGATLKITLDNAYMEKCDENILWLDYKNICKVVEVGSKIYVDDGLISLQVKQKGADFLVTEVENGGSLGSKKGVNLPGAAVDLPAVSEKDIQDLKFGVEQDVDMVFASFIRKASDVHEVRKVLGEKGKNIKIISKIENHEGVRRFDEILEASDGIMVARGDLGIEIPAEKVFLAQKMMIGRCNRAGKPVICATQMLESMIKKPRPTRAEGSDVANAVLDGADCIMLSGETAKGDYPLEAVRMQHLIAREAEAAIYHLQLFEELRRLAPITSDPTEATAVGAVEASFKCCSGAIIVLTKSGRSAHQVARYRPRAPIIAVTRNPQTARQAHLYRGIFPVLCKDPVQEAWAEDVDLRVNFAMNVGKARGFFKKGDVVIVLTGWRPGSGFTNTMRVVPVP
# NCI-H1299 = assay: Antiproliferative activity against human H1299 cells assessed as reduction in cell growth incubated for 72 hrs by CellTiter-Glo assay; type: functional, cell-based; settings: NCI-H1299, 72 h
# In short: (§2)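 Cells (H1299 in RPMI 1640; HCT116 and A375 in DMEM; 10% FBS, 37 °C, 5% CO2) plated at 2000 per well, left 24 h, then exposed to ten concentrations or DMSO for 72 h. CellTiter-Glo added, 30 min at room temperature in dark, luminescence read. IC50 fitted from triplicate experiments.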
# HCT-116 = assay: Antiproliferative activity against human HCT116 cells assessed as reduction in cell growth incubated for 72 hrs by CellTiter-Glo assay; type: functional, cell-based; settings: HCT-116, 72 h; in short: as §2
# A-375 = assay: Antiproliferative activity against human A375 cells assessed as reduction in cell growth incubated for 72 hrs by CellTiter-Glo assay; type: functional, cell-based; settings: A-375, 72 h; in short: as §2
SMILES,AC50 (Pyruvate kinase PKM [1]; read-out: AC50) [nM],%max (Pyruvate kinase PKM [2]),IC50 (NCI-H1299) [nM],IC50 (HCT-116) [nM],IC50 (A-375) [nM],AC50 (Pyruvate kinase PKM [1])
O=C(CCSC(=S)NCc1cccnc1)c1c[nH]c2nccc(Cl)c12,1140,122%,2500,2060,410,–
Cc1ccc2c(C(=O)CCSC(=S)NCc3cccnc3)c[nH]c2n1,–,inactive,–,–,–,Not Active
C#Cc1ccnc2[nH]cc(C(=O)CCSC(=S)NCc3cccnc3)c12,> 20000,24%,–,–,–,–
O=C(CCSC(=S)NCc1cccnc1)c1c[nH]c2nccc(Br)c12,610,83%,> 10000,4900,1990,–
O=C(CCSC(=S)NCc1cccnc1)c1c[nH]c2ncc(Cl)cc12,180,71%,8870,6160,3380,–
O=C(CCSC(=S)NCc1cccnc1)c1cn(-c2cccs2)c2ncccc12,–,inactive,–,–,–,Not Active
O=C(CCSC(=S)NCc1cccnc1)c1cn(-c2ccccc2)c2ncccc12,2500,77%,10000,5360,3860,–
O=C(CCSC(=S)NCc1cccnc1)c1cnn2ncccc12,220,44%,1760,1520,330,–
O=C(CCSC(=S)NCc1cccnc1)c1c[nH]c2nc(Cl)ccc12,–,inactive,–,–,–,Not Active
